Results from ChEMBL document CHEMBL1128232, “Synthesis of novel thiol-containing citric acid analogues. Kinetic evaluation of these and other potential active-site-directed and mechanism-based inhibitors of ATP citrate lyase” (J Med Chem, 1995).

Key:
ATP-citrate synthase [1] = molecular target: T1, ATP-citrate synthase (Rattus norvegicus, UniProt P16638); test: Irreversible inactivation of rat ATP-Citrate Lyase; nd=not detectable
T1 sequence (P16638 whole entry): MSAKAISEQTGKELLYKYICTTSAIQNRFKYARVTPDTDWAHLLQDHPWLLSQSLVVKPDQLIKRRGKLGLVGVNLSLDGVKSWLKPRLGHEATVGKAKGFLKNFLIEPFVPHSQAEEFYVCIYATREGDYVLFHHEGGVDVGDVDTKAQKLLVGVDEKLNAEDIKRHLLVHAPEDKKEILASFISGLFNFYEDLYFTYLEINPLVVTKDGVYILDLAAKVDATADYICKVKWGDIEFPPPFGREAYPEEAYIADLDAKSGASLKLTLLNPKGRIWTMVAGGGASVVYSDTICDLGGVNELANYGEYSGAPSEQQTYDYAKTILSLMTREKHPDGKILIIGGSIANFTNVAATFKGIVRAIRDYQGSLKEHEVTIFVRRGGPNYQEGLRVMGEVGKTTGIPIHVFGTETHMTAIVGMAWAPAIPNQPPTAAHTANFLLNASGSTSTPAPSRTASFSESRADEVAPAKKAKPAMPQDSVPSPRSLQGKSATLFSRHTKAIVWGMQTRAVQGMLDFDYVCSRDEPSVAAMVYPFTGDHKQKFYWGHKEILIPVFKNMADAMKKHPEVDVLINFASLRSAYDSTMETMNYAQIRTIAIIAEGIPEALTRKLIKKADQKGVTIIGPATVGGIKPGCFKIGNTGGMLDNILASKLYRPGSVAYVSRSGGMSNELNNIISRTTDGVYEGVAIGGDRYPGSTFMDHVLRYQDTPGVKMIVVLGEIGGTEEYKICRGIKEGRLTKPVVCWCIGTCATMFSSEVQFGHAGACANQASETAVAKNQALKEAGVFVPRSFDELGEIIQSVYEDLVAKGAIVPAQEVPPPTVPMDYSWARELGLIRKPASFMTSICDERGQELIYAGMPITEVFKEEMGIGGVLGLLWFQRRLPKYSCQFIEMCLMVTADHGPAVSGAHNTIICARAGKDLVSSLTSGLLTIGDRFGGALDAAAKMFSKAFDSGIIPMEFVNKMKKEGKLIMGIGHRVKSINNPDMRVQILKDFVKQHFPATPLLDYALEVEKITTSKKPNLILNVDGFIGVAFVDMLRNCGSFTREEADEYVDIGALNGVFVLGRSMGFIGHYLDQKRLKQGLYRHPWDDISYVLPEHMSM
Summary of the method: (§1)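 Rat liver ATP citrate lyase (purified) incubated with 2 mM inhibitor at 25 °C in Tris-HCl pH 8.0; aliquots withdrawn over 48 h and placed directly into assay cocktail with saturating substrate. Remaining activity read as carbon–carbon cleavage of citrate to detect time-dependent inactivation.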

ATP-citrate synthase [2] = molecular target: T1, ATP-citrate synthase; test: Reversible binding potential for rat ATP-Citrate Lyase as carbon-carbon bond cleavage activity in citrate substrate
Summary of the method: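 Purified rat liver enzyme; carbon–carbon cleavage activity measured at 1.0 mM citrate (equal to Km). Ki derived by fitting rate data to the competitive inhibition equation, which reduces under these conditions to V = Vmax/(2 + [I]/Ki).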

ATP-citrate synthase [3] = molecular target: T1, ATP-citrate synthase; test: Irreversible inactivation was evaluated against rat ATP-Citrate Lyase; nd= Time dependent inactivation was not detectable above thermal decay rate of 5.0 x10E-3 1/h at 2 mM inhibitor at […]; not detectable; summary of the method: as §1

| Compound | Ki (ATP-citrate synthase [1]) | Ki (ATP-citrate synthase [2]) | Ki (ATP-citrate synthase [3]) |
| --- | --- | --- | --- |
| O=C(O)C[C@@](O)(C(=O)O)[C@@H](Cl)C(=O)O | Not detectable | 29 µM | – |
| O=C(O)/C=C(\CC(=O)O)C(=O)O [ACONITIC ACID] | Not detectable | > 1000 µM | – |
| O=C(O)C[C@@](O)(C(=O)O)[C@H](O)C(=O)O | – | 0.15 µM | Not detectable |
| O=C(O)CC(S)(CC(=O)O)C(=O)O | Not detectable | 295 µM | – |
| CSS[C@H](C(=O)O)[C@@](O)(CC(=O)O)C(=O)O | Not detectable | 34 µM | – |
| C=C(CC(=O)O)C(=O)O [ITACONATE] | Not detectable | > 1000 µM | – |
| O=C(O)/C=C(/CC(=O)O)C(=O)O | Not detectable | > 1000 µM | – |
| CSSC(CC(=O)O)(CC(=O)O)C(=O)O | Not detectable | 480 µM | – |
| O=C(O)C[C@]1(C(=O)O)O[C@@H]1C(=O)O | Not detectable | 400 µM | – |
| O=C(O)C[C@]1(C(=O)O)O[C@H]1C(=O)O | Not detectable | 18 µM | – |
| O=C1C[C@@](C(=O)O)([C@@H](Cl)C(=O)O)O1 | Not detectable | 340 µM | – |
| O=C(O)C[C@@](O)(C(=O)O)[C@@H](S)C(=O)O | Not detectable | 150 µM | – |
| O=C(O)C[C@@](O)(C(=O)O)[C@H](S)C(=O)O | Not detectable | 58 µM | – |
